In assay [1] the test system is H3 (1-42). Kind of assay: 15N-labeled H3. It counts as binding, human. The following applies: 80 μM 15N-H3, 2 equivalents unlabeled Pf1 PHD1; 20 mM Tris-d11 pH 6.0, 50 mM NaCl, 10 μM ZnSO4, 15 mM DTT, 25 °C.
Assay [2] relates to Pf1 PHD1/MBD (residues 48–241). Kind of assay: NMR of 15N-labeled Pf1 PHD1/MBD with MRG15 proteins. Format: binding, human.
Assay [3] concerns Pf1 PHD1 (residues 48–116). Kind of assay: NMR of 15N-labeled Pf1 PHD1 with full-length MRG15 and Pf1 MBD. Format: binding, human. To be noted: 1:1 mixture with full-length MRG15; pH 7.5, 25 °C.
Assay [4] has as its target Pf1 PHD1 (Homo sapiens, UniProt Q96QT6). Kind of assay: NMR of mixture of 15N-MRG15 CD and 15N-Pf1 PHD1. Format: binding. The following applies: 1:1 mixture, absence of histone targets. In outline: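 Both proteins were recombinant, expressed in E. coli BL21(DE3) and uniformly 15N-labelled by growth in M9 minimal medium with 15N-ammonium sulfate. They were purified by affinity resin, TEV cleavage and reversed-phase HPLC, then lyophilized; labelling was confirmed by ESI-MS. Pf1 PHD1 was refolded in 6 M Gdn-HCl with 50 mM DTT (42 °C, 5 h), given ZnSO4, and gel-filtered. Concentrations were measured spectrophotometrically.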

B1: PHD1: human Pf1 PHD1 domain (residues 48–116) (protein)
chain: RRSGRATNHDSCDSCKEGGDLLCCDHCPAAFHLQCCNPPLSEEMLPPGEWMCHRCTVRRKKREQKKELG
modifications: left off: GST, end not stated, cleaved
For the molecule B1, the “perturbation of H3 (1-42) resonances” value in assay [1] was “The amide resonances of Thr3 and Lys4 were broadened beyond detection upon PHD1 addition while that of Thr6 was significantly broadened”.

B2: full-length MRG15: full-length MRG15 (residues 1–323) (protein)
chain: MAPKQDPKPKFQEGERVLCFHGPLLYEAKCVKVAIKDKQVKYFIHYSGWNKNWDEWVPESRVLKYVDTNLQKQRELQKANQEQYAEGKMRGAAPGKKTSGLQQKNVEVKTKKNKQKTPGNGDGGSTSETPQPPRKKRARVDPTVENEETFMNRVEVKVKIPEELKPWLVDDWDLITRQKQLFYLPAKKNVDSILEDYANYKKSRGNTDNKEYAVNEVVAGIKEYFNVMLGTQLLYKFERPQYAEILADHPDAPMSQVYGAPHLLRLFVRIGAMLAYTPLDEKSLALLLNYLHDFLKYLAKNSATLFSASDYEVAPPEYHRKAV
modifications: left off: His tag (from the vector pMCSG7), end not stated, state not stated
With B2, the “effect on 15N-Pf1 PHD1/MBD spectrum” value in assay [2] (equimolar, 20 mM Tris pH 7.5, 50 mM NaCl, 10 μM ZnSO4, 15 mM DTT, 0.2% NaN3, 25 °C) is “disappearance of most of the resonances belonging to the PHD1 domain”. In assay [3], the “effect on 15N-PHD1 spectrum without Pf1 MBD” value is “little or no perturbations compared to the apo-PHD1”.

B3: MRG15 CD: MRG15 CD (residues 1–90) (protein)
chain: MAPKQDPKPKFQEGERVLCFHGPLLYEAKCVKVAIKDKQVKYFIHYSGWNKNWDEWVPESRVLKYVDTNLQKQRELQKANQEQYAEGKMR
modifications: left off: His6, N-terminal, cleaved
As for B3, in assay [4], the “direct interaction of MRG15 CD and Pf1 PHD1” value was “largely unperturbed”. The “involvement of MRG15 CD in PHD1 interactions” value in assay [2] (1D 1H NMR of Pf1 PHD1/MBD-MRG15 complex (Supp. Fig. S4)) is given as “appeared to be not involved in PHD1 interactions”.

The values are drawn from PMC3428507 (Journal of molecular biology, 2012).
